Measured values as given in ChEMBL document CHEMBL5653631, “A Potent and Selective ULK1 Inhibitor Suppresses Autophagy and Sensitizes Cancer Cells to Nutrient Stress” (iScience, 2018).

Tests used:
[1] = molecular target: T1, NUAK family SNF1-like kinase 2 (Homo sapiens) (UniProt Q9H093); assay: Inhibition of human recombinant NuaK2 at 40 nM in presence of ATP by radiometric assay relative to control
T1 sequence (whole entry): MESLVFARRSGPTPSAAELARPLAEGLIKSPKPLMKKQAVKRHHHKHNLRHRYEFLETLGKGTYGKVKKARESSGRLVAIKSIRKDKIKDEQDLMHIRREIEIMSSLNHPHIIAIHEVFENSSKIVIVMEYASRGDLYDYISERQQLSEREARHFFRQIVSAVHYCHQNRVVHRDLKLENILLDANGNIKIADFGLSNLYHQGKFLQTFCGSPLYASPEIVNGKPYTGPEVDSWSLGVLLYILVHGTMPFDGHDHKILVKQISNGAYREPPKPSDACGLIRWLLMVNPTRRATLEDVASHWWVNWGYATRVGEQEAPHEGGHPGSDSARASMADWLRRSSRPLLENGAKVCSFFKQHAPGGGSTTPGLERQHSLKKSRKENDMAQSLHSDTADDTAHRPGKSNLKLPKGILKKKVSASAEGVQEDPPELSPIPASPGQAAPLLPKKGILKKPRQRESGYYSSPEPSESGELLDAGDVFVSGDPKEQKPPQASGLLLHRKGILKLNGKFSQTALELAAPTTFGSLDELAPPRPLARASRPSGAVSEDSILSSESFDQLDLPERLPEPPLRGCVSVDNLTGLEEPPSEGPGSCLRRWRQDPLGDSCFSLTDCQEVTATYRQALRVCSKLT

[2] = molecular target: Calcium/calmodulin-dependent protein kinase type II subunit beta (Homo sapiens) (UniProt Q13554); assay: Inhibition of human recombinant CaMK2b at 40 nM in presence of ATP by radiometric assay relative to control
Sequence of Calcium/calmodulin-dependent protein kinase type II subunit beta (Homo sapiens) (Q13554 whole entry): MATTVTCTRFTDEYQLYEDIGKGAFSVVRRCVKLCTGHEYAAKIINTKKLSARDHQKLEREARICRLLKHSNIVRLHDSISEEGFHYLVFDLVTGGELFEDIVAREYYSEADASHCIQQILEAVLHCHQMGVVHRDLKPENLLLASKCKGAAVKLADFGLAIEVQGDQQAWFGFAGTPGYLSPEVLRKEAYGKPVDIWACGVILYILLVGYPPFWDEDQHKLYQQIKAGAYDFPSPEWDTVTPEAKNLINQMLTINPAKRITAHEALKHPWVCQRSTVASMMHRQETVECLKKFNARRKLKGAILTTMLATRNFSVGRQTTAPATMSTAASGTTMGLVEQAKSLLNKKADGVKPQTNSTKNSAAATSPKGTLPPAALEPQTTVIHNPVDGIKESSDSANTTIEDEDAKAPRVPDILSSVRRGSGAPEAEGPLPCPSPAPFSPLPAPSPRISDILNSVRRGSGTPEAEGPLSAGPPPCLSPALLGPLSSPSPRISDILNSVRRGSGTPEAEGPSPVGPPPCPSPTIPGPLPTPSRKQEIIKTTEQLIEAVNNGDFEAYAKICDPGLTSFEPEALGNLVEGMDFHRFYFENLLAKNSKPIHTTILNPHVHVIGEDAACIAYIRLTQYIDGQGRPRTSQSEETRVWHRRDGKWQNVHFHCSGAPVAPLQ

[3] = molecular target: T2, Dual specificity tyrosine-phosphorylation-regulated kinase 3 (Homo sapiens) (UniProt O43781); assay: Inhibition of human recombinant DYRK3 at 500 nM related to control ULK1
T2 sequence (whole entry): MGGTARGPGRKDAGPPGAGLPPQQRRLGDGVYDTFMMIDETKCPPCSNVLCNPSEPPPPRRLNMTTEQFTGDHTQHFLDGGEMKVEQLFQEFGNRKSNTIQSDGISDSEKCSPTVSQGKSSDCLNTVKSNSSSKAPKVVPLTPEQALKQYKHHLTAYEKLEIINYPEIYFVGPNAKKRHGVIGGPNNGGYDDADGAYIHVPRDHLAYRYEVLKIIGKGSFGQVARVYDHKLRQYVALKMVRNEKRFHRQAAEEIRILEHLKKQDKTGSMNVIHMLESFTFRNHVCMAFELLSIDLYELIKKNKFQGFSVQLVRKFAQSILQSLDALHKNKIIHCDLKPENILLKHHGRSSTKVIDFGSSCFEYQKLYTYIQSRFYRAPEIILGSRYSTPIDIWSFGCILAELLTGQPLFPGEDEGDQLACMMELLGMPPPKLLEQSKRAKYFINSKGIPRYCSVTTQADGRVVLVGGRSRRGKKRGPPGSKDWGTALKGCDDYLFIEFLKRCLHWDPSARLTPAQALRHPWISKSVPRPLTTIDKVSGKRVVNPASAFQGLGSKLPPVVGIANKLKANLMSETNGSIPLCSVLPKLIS

[4] = molecular target: Aurora kinase B (Homo sapiens) (UniProt Q96GD4); assay: Inhibition of human recombinant AurB at 500 nM related to control ULK1
Sequence of Aurora kinase B (Homo sapiens) (Q96GD4 whole entry): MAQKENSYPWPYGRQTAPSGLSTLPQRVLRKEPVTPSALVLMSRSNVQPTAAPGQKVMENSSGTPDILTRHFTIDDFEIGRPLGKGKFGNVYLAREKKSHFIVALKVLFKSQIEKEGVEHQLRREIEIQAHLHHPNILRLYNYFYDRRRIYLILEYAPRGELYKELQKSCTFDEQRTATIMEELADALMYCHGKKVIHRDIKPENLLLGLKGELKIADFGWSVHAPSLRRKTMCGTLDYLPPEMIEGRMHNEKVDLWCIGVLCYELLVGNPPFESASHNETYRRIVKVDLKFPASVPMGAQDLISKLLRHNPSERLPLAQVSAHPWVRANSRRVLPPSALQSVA

[5] = organism: Homo sapiens; assay: Inhibition of human recombinant KHS1 at 500 nM in presence of ATP by radiometric assay relative to control
[6] = molecular target: Aurora kinase B (Homo sapiens) (UniProt Q96GD4); assay: Inhibition of human recombinant AurB at 15 nM in presence of ATP by radiometric assay relative to control
Summary of the method: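 Part of a radiometric in vitro activity panel of 327 recombinant human kinases. Each kinase was tested in duplicate at one inhibitor concentration. Activity remaining was expressed as a percentage of the vehicle control, and percent inhibition was taken as 100 minus that value.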

[7] = molecular target: SRSF protein kinase 3 (Homo sapiens) (UniProt Q9UPE1); assay: Inhibition of human recombinant MSSK1 at 15 nM in presence of ATP by radiometric assay relative to control
Sequence of SRSF protein kinase 3 (Homo sapiens) (Q9UPE1 whole entry): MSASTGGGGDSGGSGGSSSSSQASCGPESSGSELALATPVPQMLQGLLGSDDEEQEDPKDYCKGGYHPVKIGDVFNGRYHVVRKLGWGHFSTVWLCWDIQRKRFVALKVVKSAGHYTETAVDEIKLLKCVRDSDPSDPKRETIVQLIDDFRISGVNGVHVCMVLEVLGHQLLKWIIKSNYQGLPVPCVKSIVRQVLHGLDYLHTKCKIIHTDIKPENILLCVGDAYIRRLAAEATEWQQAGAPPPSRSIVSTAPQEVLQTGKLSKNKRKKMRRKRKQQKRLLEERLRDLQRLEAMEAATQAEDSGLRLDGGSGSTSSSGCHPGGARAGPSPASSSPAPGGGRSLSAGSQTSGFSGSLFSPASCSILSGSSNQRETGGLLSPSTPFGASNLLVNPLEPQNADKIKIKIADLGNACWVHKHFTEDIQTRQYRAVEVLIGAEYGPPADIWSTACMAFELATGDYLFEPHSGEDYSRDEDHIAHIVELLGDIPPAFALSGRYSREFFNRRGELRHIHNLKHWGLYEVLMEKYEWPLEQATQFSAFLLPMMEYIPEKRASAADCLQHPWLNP

[8] = molecular target: T3, Muscle, skeletal receptor tyrosine-protein kinase (Homo sapiens) (UniProt O15146); assay: Inhibition of human recombinant MUSK at 15 nM related to control ULK1
T3 sequence (whole entry): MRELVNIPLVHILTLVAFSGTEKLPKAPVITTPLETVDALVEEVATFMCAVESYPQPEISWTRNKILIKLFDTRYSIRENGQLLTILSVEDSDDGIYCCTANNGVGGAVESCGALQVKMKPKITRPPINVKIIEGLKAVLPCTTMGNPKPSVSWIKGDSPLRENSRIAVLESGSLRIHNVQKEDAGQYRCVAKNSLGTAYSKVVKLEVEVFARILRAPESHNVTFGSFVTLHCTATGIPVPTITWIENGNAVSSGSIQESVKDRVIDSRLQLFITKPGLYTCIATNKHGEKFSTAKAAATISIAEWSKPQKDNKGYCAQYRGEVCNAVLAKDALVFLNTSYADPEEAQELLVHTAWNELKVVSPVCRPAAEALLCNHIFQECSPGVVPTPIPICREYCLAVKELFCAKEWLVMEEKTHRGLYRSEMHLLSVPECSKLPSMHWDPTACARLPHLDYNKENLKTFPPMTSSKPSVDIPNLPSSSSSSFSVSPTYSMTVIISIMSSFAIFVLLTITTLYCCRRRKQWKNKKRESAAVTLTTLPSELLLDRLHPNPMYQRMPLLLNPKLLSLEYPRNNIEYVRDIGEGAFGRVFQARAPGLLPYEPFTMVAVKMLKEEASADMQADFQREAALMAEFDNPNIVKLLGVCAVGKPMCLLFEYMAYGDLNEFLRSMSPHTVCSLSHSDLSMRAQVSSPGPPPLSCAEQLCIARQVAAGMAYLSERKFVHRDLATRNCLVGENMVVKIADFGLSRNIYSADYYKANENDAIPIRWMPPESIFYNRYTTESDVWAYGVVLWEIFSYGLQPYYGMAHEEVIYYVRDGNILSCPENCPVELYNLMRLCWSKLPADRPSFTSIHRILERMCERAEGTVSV

Compound: O=C(N[C@@H](C1CC1)C(F)(F)F)c1cc(-c2cnn3cc(-c4ccc(F)cc4)cnc23)cs1
- inhibition [1]: 3%
- inhibition [2]: 0%

Compound: CNC(=O)c1ccccc1Oc1nc(Nc2cc(OC)c(OC)c(OC)c2)ncc1Br
- fold change (FC) [3]: 0
- fold change (FC) [4]: 1.24
- inhibition [5]: 11%

Compound: CC(C)[C@H](NC(=O)c1cc(-c2cnn3cc(-c4ccc(OCCN5CCCCC5)cc4)cnc23)cs1)C(F)(F)F
- inhibition [6]: 18%
- inhibition [7]: 0%
- fold change (FC) [8]: 0
